In brackets after ≈: the same amount, converted by molar mass.
Columns and labels:
Enterobacter cloacae [1] = experiment: (§1) Antibacterial activity against Enterobacter cloacae 265A; assay type: functional
Streptococcus pneumoniae = experiment: Antibacterial activity against Streptococcus pneumoniae; assay type: functional
Pseudomonas aeruginosa [2] = experiment: Antibacterial activity against Pseudomonas aeruginosa PS18; assay type: functional
Mus musculus [3] = experiment: (§2) In vivo efficacy against Staphylococcus aureus infected mice treated at 1 hr and 5 hr post infection; assay type: functional
Summary of the method: (§3)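 Mice given lethal experimental infections, with treatment at 1 and 5 h postinfection; ED50 expressed as mg/kg × 2.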

Mus musculus [4] = experiment: (§4) In vivo efficacy against Escherichia coli infected mice treated at 1 hr and 5 hr post infection; assay type: functional; summary of the method: as §3
Serratia marcescens = experiment: Antibacterial activity against Serratia marcescens SE3; assay type: functional
Escherichia coli [5] = experiment: Antibacterial activity against Escherichia coli TEM; assay type: functional
Pseudomonas aeruginosa [6] = experiment: Antibacterial activity against Pseudomonas aeruginosa X528; assay type: functional
Mus musculus [7] = experiment: (§5) In vivo efficacy against Pseudomonas aeruginosa infected mice treated at 1 hr and 5 hr post infection; assay type: functional; summary of the method: as §3
Escherichia coli [8] = experiment: Antibacterial activity against Escherichia coli EC14; assay type: functional
Enterobacter cloacae [9] = experiment: Antibacterial activity against Enterobacter cloacae EB5; assay type: functional
Klebsiella pneumoniae [10] = experiment: Antibacterial activity against Klebsiella pneumoniae X26; assay type: functional
Streptococcus pyogenes [11] = experiment: Antibacterial activity against Streptococcus pyogenes; assay type: functional
Staphylococcus aureus [12] = experiment: Antibacterial activity against penicillin G susceptible Staphylococcus aureus; assay type: functional
Staphylococcus aureus [13] = experiment: Antibacterial activity against penicillin G resistance Staphylococcus aureus; assay type: functional
[14] = Terminal half life in dogs at the dose of 15 mg/kg.; assay type: ADME, organism-based, Canis lupus familiaris; set-up: dose 15 mg/kg; settings: dog, in vivo
Summary of the method: (§6)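 Overnight-fasted female mongrel dogs with a Foley bladder catheter; bolus into the cephalic vein. Plasma and urine collected before dosing and over 24 h after. Antibacterial activity measured by microbiological assay.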

Cavia porcellus [15] = species: Cavia porcellus; experiment: In vitro relative anticholinergic potential in isolated guinea pig trachea; assay type: functional
Summary of the method: (§7)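 Guinea pig trachea in Krebs' solution at 37.5 °C, 95% O2/5% CO2, pH 7.4, 2 g resting tension. Cumulative carbachol log dose-response curve (3-fold steps) run before and 30 min after adding antagonist at 1 mM. […] Tukey test on log2 dose ratios.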

Staphylococcus aureus [16] = experiment: In vitro relative hydrolysis rate against Staphylococcus aureus; assay type: functional
Summary of the method: (§8)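 Spectrophotometric hydrolysis at 265 nm, substrate exposed to partially purified cell-free β-lactamase preparations; rate expressed as percentage of the cephaloridine rate.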

[17] = In vitro dose required for anticholinergic activity in isolated guinea pig trachea; assay type: functional
[18] = Terminal half life in dogs at the dose of 30 mg/kg.; assay type: ADME, organism-based, Canis lupus familiaris; set-up: dose 30 mg/kg; settings: dog, in vivo; summary of the method: as §6
Escherichia coli [19] = experiment: In vitro relative hydrolysis rate against Escherichia coli IIIa; assay type: functional; summary of the method: as §8
Enterococcus faecium = experiment: Antibacterial activity against Enterococcus faecium; assay type: functional; settings: Enterococcus faecium; read-out: MIC
Enterobacter cloacae [20] = experiment: In vitro relative hydrolysis rate against Enterobacter Ia; assay type: functional; summary of the method: as §8
Staphylococcus aureus [21] = experiment: In vivo efficacy against Staphylococcus aureus infections in mice; assay type: functional; settings: Staphylococcus aureus; read-out: MIC
Pseudomonas aeruginosa [22] = experiment: as §5; assay type: functional; settings: Pseudomonas aeruginosa; read-out: ED50
Pseudomonas aeruginosa [23] = experiment: In vivo efficacy against Pseudomonas aeruginosa infections in mice; assay type: functional; settings: Pseudomonas aeruginosa; read-out: MIC
Pseudomonas aeruginosa [24] = experiment: In vitro relative hydrolysis rate against Pseudomonas Id; assay type: functional; summary of the method: as §8
Klebsiella pneumoniae [25] = experiment: microbe, parasite or virus in culture; assay type: functional; settings: Klebsiella pneumoniae; read-out: MIC
Klebsiella pneumoniae [26] = experiment: In vitro relative hydrolysis rate against Klebsiella IV; assay type: functional; summary of the method: as §8
Cavia porcellus [27] = species: Cavia porcellus; experiment: In vitro relative anticholinergic activity in isolated guinea pig trachea; assay type: functional; settings: read-out: pA2 (converted); summary of the method: as §7
Staphylococcus aureus [28] = experiment: as §2; assay type: functional; settings: Staphylococcus aureus; read-out: ED50
Canis familiaris [29] = experiment: Percent of dose in dogs urine at the dose of 30 mg/kg.; assay type: functional, Canis lupus familiaris; summary of the method: as §6
Escherichia coli [30] = experiment: as §4; assay type: functional; settings: Escherichia coli; read-out: ED50
Escherichia coli [31] = experiment: In vivo efficacy against Escherichia coli infections in mice; assay type: functional; settings: Escherichia coli; read-out: MIC
Canis familiaris [32] = experiment: Percent of dose in dogs urine at the dose of 15 mg/kg.; assay type: functional, Canis lupus familiaris; summary of the method: as §6
[33] = Terminal half life in dogs at the dose of 20 mg/kg.; assay type: ADME, organism-based, Canis lupus familiaris; set-up: dose 20 mg/kg; settings: dog, in vivo; summary of the method: as §6
Monkey = experiment: Percent of dose in Rhesus monkeys urine at the dose of 30 mg/kg.; assay type: functional, Cercopithecidae
Summary of the method: (§9)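 Male rhesus monkeys dosed intravenously at 30 mg/kg. Plasma sampled from 0.08–0.1 h up to 6–8 h; urine collected over 0–6/8 and 6/8–24 h. Samples measured by microbiological assay.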

[34] = Terminal half life in Rhesus monkeys at the dose of 30 mg/kg.; assay type: ADME, organism-based, Macaca mulatta; set-up: dose 30 mg/kg; settings: rhesus monkey, in vivo; summary of the method: as §9
[35] = Terminal half life in dogs at the dose of 10 mg/kg.; assay type: ADME, organism-based, Canis lupus familiaris; set-up: dose 10 mg/kg; settings: dog, in vivo; summary of the method: as §6
[36] = Terminal half life in Rhesus […] the dose of 30 mg/kg.; assay type: ADME, organism-based, Macaca mulatta; set-up: dose 30 mg/kg; settings: rhesus monkey
Summary of the method: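 Male rhesus monkeys, 4 per compound, given a single intravenous dose of 30 mg/kg. […] Plasma and urine antibiotic levels measured by microbiological assay. Terminal half-life reported in min.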

Bacteria = experiment: as §1
Streptococcus pyogenes [37] = experiment: Antibacterial activity against Streptococcus pyogenes
[38] = Enterobacter cloacae, read-out: MIC
[39] = Streptococcus pneumoniae, read-out: MIC
[40] = Pseudomonas aeruginosa, read-out: MIC
[41] = Serratia marcescens, read-out: MIC
[42] = Escherichia coli, read-out: MIC
[43] = Klebsiella pneumoniae, read-out: MIC
[44] = Streptococcus pyogenes, read-out: MIC
[45] = Staphylococcus aureus, read-out: MIC

Row | Compound | MIC (Enterobacter cloacae [1]; [38]) [µg/mL] | RAP (Cavia porcellus [15]) | MIC (Streptococcus pneumoniae; [39]) [µg/mL] | MIC (Pseudomonas aeruginosa [2]; [40]) [µg/mL] | MIC (Enterococcus faecium) [µg/mL] | MIC (Serratia marcescens; [41]) [µg/mL] | MIC (Escherichia coli [5]; [42]) [µg/mL] | MIC (Pseudomonas aeruginosa [6]; [40]) [µg/mL] | MIC (Klebsiella pneumoniae [25]) [µg/mL] | MIC (Escherichia coli [8]; [42]) [µg/mL] | MIC (Enterobacter cloacae [9]; [38]) [µg/mL] | MIC (Klebsiella pneumoniae [10]; [43]) [µg/mL] | MIC (Streptococcus pyogenes [11]; [44]) [µg/mL] | MIC (Staphylococcus aureus [12]; [45]) [µg/mL] | MIC (Staphylococcus aureus [13]; [45]) [µg/mL] | Dose (Monkey) [%] | other results
1 | CO/N=C(\C(=O)N[C@@H]1C(=O)N2C(C(=O)[O-])=C(C[n+]3cccc(CC(=O)O)c3)CS[C@H]12)c1csc(N)n1 (stereo in doubt; 6) |  |  |  |  |  |  |  |  |  |  |  |  |  |  |  |  | MIC (Enterobacter cloacae [1]): >128 µg/mL; MIC (Streptococcus pneumoniae): 0.015 µg/mL (≈ 0.0282 µM); MIC (Pseudomonas aeruginosa [2]): 32 µg/mL (≈ 60.1 µM); ED50 (Mus musculus [3]): 7.8 mg/kg; ED50 (Mus musculus [4]): 0.13 mg/kg; MIC (Serratia marcescens): 0.25 µg/mL (≈ 0.469 µM); MIC (Escherichia coli [5]): 0.03 µg/mL (≈ 0.0563 µM); MIC (Pseudomonas aeruginosa [6]): 8 µg/mL (≈ 15 µM); ED50 (Mus musculus [7]): > 50 mg/kg; MIC (Escherichia coli [8]): 0.015 µg/mL (≈ 0.0282 µM); MIC (Enterobacter cloacae [9]): 0.5 µg/mL (≈ 0.939 µM); MIC (Klebsiella pneumoniae [10]): 0.015 µg/mL (≈ 0.0282 µM); MIC (Streptococcus pyogenes [11]): 0.015 µg/mL (≈ 0.0282 µM); MIC (Staphylococcus aureus [12]): 4 µg/mL (≈ 7.51 µM); MIC (Staphylococcus aureus [13]): 4 µg/mL (≈ 7.51 µM)
2 | CO/N=C(\C(=O)N[C@@H]1C(=O)N2C(C(=O)[O-])=C(C[n+]3ccc4sccc4c3)CS[C@H]12)c1csc(N)n1 | 4 (≈ 7.54 µM) | 100 | 0.015 (≈ 0.0283 µM) | 4 (≈ 7.54 µM) | > 128 | 0.125 (≈ 0.236 µM) | 0.03 (≈ 0.0565 µM) | 2 (≈ 3.77 µM) | 2 (≈ 3.77 µM) | 0.015 (≈ 0.0283 µM) | 0.06 (≈ 0.113 µM) | 0.015 (≈ 0.0283 µM) | < 0.008 | 1 (≈ 1.88 µM) | 2 (≈ 3.77 µM) |  | half-life [14]: 1.75 h; Hydrolysis rate (Staphylococcus aureus [16]): 7.8; Dose ratio [17]: 23.67; half-life [18]: 1.5 h; Hydrolysis rate (Escherichia coli [19]): 0.3; Hydrolysis rate (Enterobacter cloacae [20]): 0.6; MIC (Staphylococcus aureus [21]): 1 µg/mL (≈ 1.88 µM); ED50 (Pseudomonas aeruginosa [22]): 6.3 mg/kg; MIC (Pseudomonas aeruginosa [23]): 2 µg/mL (≈ 3.77 µM); Hydrolysis rate (Pseudomonas aeruginosa [24]): 0.3; Hydrolysis rate (Klebsiella pneumoniae [26]): 3.4; Kb (Cavia porcellus [27]): 43.7 µM; ED50 (Staphylococcus aureus [28]): 0.4 mg/kg; Dose (Canis familiaris [29]): 58%; ED50 (Escherichia coli [30]): 0.02 mg/kg; MIC (Escherichia coli [31]): < 0.008 µg/mL; Dose (Canis familiaris [32]): 55%
3 | CO/N=C(\C(=O)N[C@@H]1C(=O)N2C(C(=O)[O-])=C(C[n+]3ccc4ncn(C)c4c3)CS[C@H]12)c1csc(N)n1 | 8 (≈ 15.1 µM) | 1 |  | 8 (≈ 15.1 µM) | 128 (≈ 242 µM) | 0.125 (≈ 0.236 µM) |  | 2 (≈ 3.78 µM) | 8 (≈ 15.1 µM) |  | 0.125 (≈ 0.236 µM) |  | 0.008 (≈ 0.0151 µM) | 2 (≈ 3.78 µM) | 2 (≈ 3.78 µM) | 52 | half-life [33]: 1.17 h; half-life [34]: 1.08 h; half-life [35]: 1.27 h
4 | CC(C)(O/N=C(\C(=O)N[C@@H]1C(=O)N2C(C(=O)[O-])=C(C[n+]3ccccc3)CS[C@H]12)c1csc(N)n1)C(=O)O [CEFTAZIDIME] | 64 (≈ 117 µM) | 1 |  | 4 (≈ 7.32 µM) | > 128 | 0.5 (≈ 0.915 µM) |  | 2 (≈ 3.66 µM) | 1 (≈ 1.83 µM) |  |  |  |  |  |  | 64 | half-life [36]: 0.933 h
5 | CO/N=C(\C(=O)N[C@@H]1C(=O)N2C(C(=O)[O-])=C(C[n+]3cccc(CC(=O)O)c3)CS[C@H]12)c1csc(N)n1 (stereo in doubt; 17) |  |  |  |  |  |  |  |  |  |  |  |  |  |  |  |  | MIC (Bacteria): 32 µg/mL (≈ 60.1 µM)
6 | CO/N=C(\C(=O)N[C@@H]1C(=O)N2C(C(=O)[O-])=C(C[n+]3cccc4c3CCC4)CS[C@H]12)c1csc(N)n1 [CEFPIROME] | 0.5 (≈ 0.972 µM) | 4 | 0.015 (≈ 0.0291 µM) | 8 (≈ 15.5 µM) | 8 (≈ 15.5 µM) | 0.125 (≈ 0.243 µM) | 0.03 (≈ 0.0583 µM) | 2 (≈ 3.89 µM) | 4 (≈ 7.77 µM) | 0.015 (≈ 0.0291 µM) | 0.06 (≈ 0.117 µM) | 0.015 (≈ 0.0291 µM) | 0.008 (≈ 0.0155 µM) | 1 (≈ 1.94 µM) | 1 (≈ 1.94 µM) | 61 | Dose ratio [17]: 1.76; half-life [34]: 1.13 h
7 | CO/N=C(\C(=O)N[C@@H]1C(=O)N2C(C(=O)[O-])=C(C[n+]3cccc4ncccc43)CS[C@H]12)c1csc(N)n1 | 8 (≈ 15.2 µM) |  | 0.06 (≈ 0.114 µM) | 8 (≈ 15.2 µM) | > 128 | 0.5 (≈ 0.951 µM) | 0.125 (≈ 0.238 µM) | 4 (≈ 7.61 µM) | 4 (≈ 7.61 µM) | 0.06 (≈ 0.114 µM) | 0.25 (≈ 0.476 µM) | 0.06 (≈ 0.114 µM) |  | 2 (≈ 3.81 µM) | 4 (≈ 7.61 µM) |  | MIC (Streptococcus pyogenes [37]): 0.03 µg/mL (≈ 0.0571 µM)

Source: ChEMBL document CHEMBL1124865, “Synthesis and biological evaluation of a series of parenteral 3'-quaternary ammonium cephalosporins” (J Med Chem, 1990)
